Active and inactive are the calls of the source. No cut-off for these calls is given here. Bounds are passed on as bounds.

One data set has as its system RAW264.7. Kind of data set: Inhibition of C5a-mediated PKB/Akt phosphorylation in mouse Raw264 macrophage. It counts as functional, cell-based. Put shortly:
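Raw-264 murine macrophages starved 3 h in serum-free medium, pretreated 30 min with inhibitor or DMSO, then stimulated 5 min with 50 nM C5a. Phospho-Ser-473 Akt measured by ELISA. Concentration-response; IC50. Mean ± standard deviation of four independent experiments done in triplicate.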

Data set [1] concerns the target T1, Phosphatidylinositol 4,5-bisphosphate 3-kinase catalytic subunit gamma isoform (Homo sapiens, UniProt P48736). Kind of data set: Inhibition of human PI3Kgamma.
Target sequence in this assay (P48736 whole entry, canonical isoform): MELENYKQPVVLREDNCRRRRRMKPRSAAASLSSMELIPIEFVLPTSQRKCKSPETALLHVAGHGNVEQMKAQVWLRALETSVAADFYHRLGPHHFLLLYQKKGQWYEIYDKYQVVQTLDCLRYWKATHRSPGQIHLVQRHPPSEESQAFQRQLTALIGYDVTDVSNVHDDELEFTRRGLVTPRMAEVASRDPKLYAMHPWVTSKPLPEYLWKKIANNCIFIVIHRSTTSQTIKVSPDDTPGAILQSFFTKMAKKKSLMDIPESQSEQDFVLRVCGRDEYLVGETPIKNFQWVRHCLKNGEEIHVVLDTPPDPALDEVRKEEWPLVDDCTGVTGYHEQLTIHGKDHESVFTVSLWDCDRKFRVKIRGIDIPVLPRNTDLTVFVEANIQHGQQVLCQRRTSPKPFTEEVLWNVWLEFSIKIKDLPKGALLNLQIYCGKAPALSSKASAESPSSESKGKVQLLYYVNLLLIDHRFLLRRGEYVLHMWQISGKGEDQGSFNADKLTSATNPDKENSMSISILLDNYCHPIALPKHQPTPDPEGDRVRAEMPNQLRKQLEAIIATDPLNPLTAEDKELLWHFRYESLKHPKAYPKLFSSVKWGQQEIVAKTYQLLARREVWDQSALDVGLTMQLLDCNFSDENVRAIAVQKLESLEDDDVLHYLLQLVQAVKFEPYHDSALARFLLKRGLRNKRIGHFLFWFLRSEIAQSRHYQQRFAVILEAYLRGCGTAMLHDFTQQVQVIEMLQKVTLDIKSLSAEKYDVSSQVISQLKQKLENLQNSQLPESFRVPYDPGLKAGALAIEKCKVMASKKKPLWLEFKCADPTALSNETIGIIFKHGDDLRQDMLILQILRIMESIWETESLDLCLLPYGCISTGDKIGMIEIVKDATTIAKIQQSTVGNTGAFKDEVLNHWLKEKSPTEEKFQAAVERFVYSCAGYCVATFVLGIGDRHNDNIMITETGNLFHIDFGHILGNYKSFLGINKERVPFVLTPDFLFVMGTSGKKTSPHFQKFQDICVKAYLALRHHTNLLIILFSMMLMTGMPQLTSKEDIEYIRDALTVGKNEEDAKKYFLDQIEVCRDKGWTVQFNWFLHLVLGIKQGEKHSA
Data set [2] has as its target Phosphatidylinositol 4,5-bisphosphate 3-kinase catalytic subunit alpha isoform (Homo sapiens, UniProt P42336). Kind of data set: Inhibition of human PI3Kalpha.
The target of data set [3] is Phosphatidylinositol 4,5-bisphosphate 3-kinase catalytic subunit beta isoform (Homo sapiens, UniProt P42338). Kind of data set: Inhibition of human PI3Kbeta.
Data set [4] is described as follows: Dissociation constant, pKa of the compound. It counts as physicochemical. Put shortly:
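UV-metric titration under argon at 25 ± 0.5 °C. 10 mM DMSO stock diluted into 0.15 M KCl containing 60, 50, 40 or 30 wt% MeOH, with 0.25 mM KH2PO4. Brought to pH 11.0 with 0.5 M KOH, then titrated with 0.5 M HCl to pH 4, at most 0.15 pH unit per step. UV 200-500 nm recorded after each addition; Yasuda-Shedlovsky extrapolation to zero cosolvent.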

Data set [5] deals with T2, Phosphatidylinositol 4,5-bisphosphate 3-kinase catalytic subunit delta isoform (Homo sapiens, UniProt O00329).
T2 sequence (O00329 whole entry): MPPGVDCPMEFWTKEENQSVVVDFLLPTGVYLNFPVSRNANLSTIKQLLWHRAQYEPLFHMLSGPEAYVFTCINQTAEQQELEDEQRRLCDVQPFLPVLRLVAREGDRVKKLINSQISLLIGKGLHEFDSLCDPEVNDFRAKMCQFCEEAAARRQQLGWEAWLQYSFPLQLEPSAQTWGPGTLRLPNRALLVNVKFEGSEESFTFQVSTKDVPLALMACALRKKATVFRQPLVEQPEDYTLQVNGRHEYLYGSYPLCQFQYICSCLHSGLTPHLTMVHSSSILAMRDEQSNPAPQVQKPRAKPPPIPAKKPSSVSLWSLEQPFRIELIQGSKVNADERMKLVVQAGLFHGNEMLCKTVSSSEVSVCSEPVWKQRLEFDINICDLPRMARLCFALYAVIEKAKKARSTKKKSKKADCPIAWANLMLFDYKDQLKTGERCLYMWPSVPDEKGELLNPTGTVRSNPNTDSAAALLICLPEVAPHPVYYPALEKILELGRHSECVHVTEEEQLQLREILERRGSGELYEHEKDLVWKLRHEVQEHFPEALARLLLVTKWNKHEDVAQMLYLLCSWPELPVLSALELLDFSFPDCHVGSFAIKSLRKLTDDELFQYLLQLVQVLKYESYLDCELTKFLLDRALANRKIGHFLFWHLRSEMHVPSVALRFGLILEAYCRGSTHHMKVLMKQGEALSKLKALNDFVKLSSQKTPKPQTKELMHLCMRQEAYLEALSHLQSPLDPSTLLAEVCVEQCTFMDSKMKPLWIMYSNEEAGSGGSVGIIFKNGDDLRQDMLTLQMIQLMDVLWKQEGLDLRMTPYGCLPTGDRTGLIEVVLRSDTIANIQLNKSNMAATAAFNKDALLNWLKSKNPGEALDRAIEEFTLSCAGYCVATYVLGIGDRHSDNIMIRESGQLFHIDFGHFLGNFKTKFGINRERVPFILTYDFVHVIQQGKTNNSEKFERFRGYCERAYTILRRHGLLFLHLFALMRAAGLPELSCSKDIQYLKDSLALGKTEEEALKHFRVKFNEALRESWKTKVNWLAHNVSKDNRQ
Kind of data set: Inhibition of human PI3Kdelta.

Data set [6] addresses T1, Phosphatidylinositol 4,5-bisphosphate 3-kinase catalytic subunit gamma isoform. Kind of data set: Inhibition of human PI3Kgamma at 1 uM. An outline of the steps:
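Primary screen of PI3Kγ lipid kinase (SPA, ATP/[γ33P]ATP with PtdIns substrate); percent inhibition at 1 µM compound.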
Target sequence in this assay (P48736 whole entry, looked up, canonical isoform): as the sequence (P48736 whole entry, canonical isoform) above

In data set [7] the test system is THP-1. The data set is described as follows: Inhibition of MCP1-induced PKB/Akt phosphorylation in THP1 cells. Type of data set: functional, cell-based. The conditions noted are these: Homo sapiens. An outline of the steps:
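THP-1 monocytes starved 3 h in serum-free medium and pretreated with inhibitor or DMSO (15 min in methods; 20 min in figure legend). Stimulated with 100 nM MCP-1/CCL2 for 30 s, or with 50 ng/mL CSF-1 for 5 min. Phospho-Ser-473 and total Akt detected by Western blot and quantified.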

In data set [8] the test system is THP-1. Kind of data set: Inhibition of CSF-1-induced PKB/Akt phosphorylation in THP1 cells. Conditions: Homo sapiens.
For the next data set, the system named is Mast cell. Kind of data set: Inhibition of SCF-induced PKB/Akt phosphorylation in mouse mast cells at 20 uM. It counts as functional, cell-based. An outline of the steps:
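Bone marrow mast cells from 4- to 8-week-old wild-type mice, derived ≥4 weeks in 20 ng/mL SCF plus 20 ng/mL IL-3 and confirmed c-kit+ by FACS. Cells at 2.5 × 10^6/mL starved 24 h without SCF/IL-3, preincubated 20 min with compound or 1% DMSO, stimulated 15 min at 37 °C with 20 ng/mL SCF. Fixed in 1.5% paraformaldehyde, permeabilized with 0.2% Triton X-100, phospho-Ser-473 Akt read by FACS.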

Data set [9] deals with THP-1. The data set is described as follows: Inhibition of MCP1-induced chemotaxis of THP1 cells. Conditions: Homo sapiens. Type of data set: functional, cell-based.

Sequence of Phosphatidylinositol 4,5-bisphosphate 3-kinase catalytic subunit alpha isoform (P42336 whole entry, canonical isoform): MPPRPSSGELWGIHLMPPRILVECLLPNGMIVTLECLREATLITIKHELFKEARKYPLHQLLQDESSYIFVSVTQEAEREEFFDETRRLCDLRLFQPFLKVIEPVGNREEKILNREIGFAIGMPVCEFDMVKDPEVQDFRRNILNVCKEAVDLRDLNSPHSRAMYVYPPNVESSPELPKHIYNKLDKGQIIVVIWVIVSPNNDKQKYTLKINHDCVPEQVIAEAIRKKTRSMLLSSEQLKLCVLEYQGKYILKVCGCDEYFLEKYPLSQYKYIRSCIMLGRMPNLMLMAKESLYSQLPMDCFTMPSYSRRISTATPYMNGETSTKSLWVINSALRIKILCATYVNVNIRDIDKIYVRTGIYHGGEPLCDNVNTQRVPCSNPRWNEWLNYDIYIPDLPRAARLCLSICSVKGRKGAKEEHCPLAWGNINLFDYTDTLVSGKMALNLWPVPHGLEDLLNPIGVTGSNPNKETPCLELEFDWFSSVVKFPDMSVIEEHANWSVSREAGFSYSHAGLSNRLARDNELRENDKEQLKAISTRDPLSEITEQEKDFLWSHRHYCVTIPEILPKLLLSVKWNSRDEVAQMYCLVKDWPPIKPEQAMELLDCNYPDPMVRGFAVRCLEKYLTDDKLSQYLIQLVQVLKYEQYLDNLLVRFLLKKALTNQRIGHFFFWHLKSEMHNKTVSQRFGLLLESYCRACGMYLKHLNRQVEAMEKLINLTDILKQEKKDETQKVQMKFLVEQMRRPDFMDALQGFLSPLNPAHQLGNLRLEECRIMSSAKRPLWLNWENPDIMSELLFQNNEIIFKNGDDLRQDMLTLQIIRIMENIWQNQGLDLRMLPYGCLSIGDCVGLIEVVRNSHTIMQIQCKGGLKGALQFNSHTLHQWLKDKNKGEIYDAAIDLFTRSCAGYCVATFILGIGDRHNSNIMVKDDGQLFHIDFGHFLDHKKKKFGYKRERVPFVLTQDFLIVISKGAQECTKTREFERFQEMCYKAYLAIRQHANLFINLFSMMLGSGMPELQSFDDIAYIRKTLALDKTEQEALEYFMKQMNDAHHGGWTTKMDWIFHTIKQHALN
Sequence of Phosphatidylinositol 4,5-bisphosphate 3-kinase catalytic subunit beta isoform (P42338 whole entry, canonical isoform): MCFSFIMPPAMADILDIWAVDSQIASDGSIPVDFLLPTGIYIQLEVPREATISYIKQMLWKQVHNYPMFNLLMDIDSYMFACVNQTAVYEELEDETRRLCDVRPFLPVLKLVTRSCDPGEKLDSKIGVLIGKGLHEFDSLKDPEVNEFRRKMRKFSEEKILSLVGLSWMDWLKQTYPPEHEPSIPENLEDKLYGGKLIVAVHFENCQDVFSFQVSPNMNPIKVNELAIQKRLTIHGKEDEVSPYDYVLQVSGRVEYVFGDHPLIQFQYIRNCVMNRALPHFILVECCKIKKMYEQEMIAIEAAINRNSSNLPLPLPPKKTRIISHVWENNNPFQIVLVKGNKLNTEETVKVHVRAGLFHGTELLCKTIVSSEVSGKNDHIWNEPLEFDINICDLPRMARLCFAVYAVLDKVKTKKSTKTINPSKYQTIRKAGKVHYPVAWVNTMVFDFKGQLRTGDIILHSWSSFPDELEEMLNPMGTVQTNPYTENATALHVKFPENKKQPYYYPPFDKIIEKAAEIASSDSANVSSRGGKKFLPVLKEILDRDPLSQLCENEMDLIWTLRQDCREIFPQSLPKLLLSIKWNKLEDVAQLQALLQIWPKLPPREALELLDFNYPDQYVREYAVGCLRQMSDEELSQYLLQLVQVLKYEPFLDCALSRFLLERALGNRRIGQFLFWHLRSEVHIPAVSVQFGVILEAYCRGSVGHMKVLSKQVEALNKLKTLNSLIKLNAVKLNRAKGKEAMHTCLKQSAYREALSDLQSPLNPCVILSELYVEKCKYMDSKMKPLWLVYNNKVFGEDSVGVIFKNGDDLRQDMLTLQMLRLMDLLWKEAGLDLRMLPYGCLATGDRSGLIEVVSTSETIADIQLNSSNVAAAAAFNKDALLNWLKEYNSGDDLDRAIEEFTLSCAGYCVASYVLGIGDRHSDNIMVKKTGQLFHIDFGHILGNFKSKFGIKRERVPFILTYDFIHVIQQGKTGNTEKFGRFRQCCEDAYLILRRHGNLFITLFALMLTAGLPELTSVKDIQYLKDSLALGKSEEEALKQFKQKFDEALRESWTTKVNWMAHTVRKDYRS

For orientation: IC50 means the concentration that inhibits the measured activity by half. In the case of `O=C1NC(=O)/C(=C/c2ccc(-c3ccccn3)o2)S1`, the IC50 in the data set on RAW264.7 is 3.65 µM; in data set [1], 0.11 µM; in data set [2], 0.185 µM.

As for `O=C1NC(=O)/C(=C/c2ccc(-c3ccc4c(c3)OCO4)o2)S1`, the IC50 in [1] and in data set [2] was 20 µM each time.

In turn, `O=C1NC(=O)/C(=C/c2ccc(-c3ccoc3)o2)S1` had an IC50 in data set [1] of 0.84 µM.

Molecule `O=C1NC(=O)/C(=C/c2ccc(-c3ccc(F)cc3F)o2)S1` gave an IC50 in [1] of 3.8 µM.

By pKa is commonly meant the pH at which an ionisable group is half protonated. Turning to `O=C1NC(=O)/C(=C/c2ccc(-c3ccccc3O)o2)S1`, the half-inhibitory concentration (IC50) was 0.81 µM in the data set on RAW264.7; 20 µM in data set [3]; 0.03 µM in data set [1]; > 5 µM in [5]; 0.33 µM in [2]. This molecule returned a pKa in data set [4] of 9.5.

For the molecule `O=C1NC(=O)/C(=C/c2ccc(-c3cccc(O)c3)o2)S1`, the IC50 worked out at 0.29 µM in [1] and 1.8 µM in data set [2].

Usually inhibition stands for the share of the control response that was lost under treatment. High values mean strong suppression, low ones little suppression. As to `O=C1NC(=O)/C(=C/c2ccc(-c3ccc(F)cc3O)s2)S1`, the inhibition in data set [6] was determined as 4%.

In the case of `O=C1NC(=O)/C(=C/c2ccc(-c3cc(OC(F)(F)F)ccc3O)o2)S1`, the results for the IC50 (in the data set with RAW264.7; in data set [1]; in data set [2]) were 0.88 µM, 0.056 µM and 0.6 µM, respectively. For the same molecule, the pKa in data set [4] was determined as 8.7.

`O=C1NC(=O)/C(=C/c2ccc(-c3cc(C(=O)O)ccc3O)o2)S1`: the 50% inhibitory concentration (IC50) in [1] is 0.53 µM; in data set [2], 1.35 µM. Moreover, in [4], the pKa amounted to 8.6.

Turning to `O=C1NC(=O)/C(=C/c2ccc(-c3cc(Cl)ccc3O)o2)S1`, the IC50 in [1] amounted to 0.043 µM; in [2], 0.545 µM. In [4], the pKa was 8.9.

Turning to `O=C1NC(=S)S/C1=C\c1ccc(-c2cc([N+](=O)[O-])ccc2O)o1`, the IC50 amounted to 0.2 µM in data set [1] and 0.6 µM in data set [2].

As to `O=C(O)Cc1ccccc1-c1ccc(/C=C2\SC(=O)NC2=O)o1`, the inhibition in data set [6] came out at 12%.

Take `COc1cc(F)ccc1-c1ccc(/C=C2\SC(=O)NC2=O)o1`: the inhibition in data set [6] worked out at 11%.

Consider `O=C1NC(=O)/C(=C/c2ccc(-c3ccccc3)o2)S1`, for which the midpoint of inhibition in [1], the IC50, lay at 20 µM.

`CC(=O)Nc1ccccc1-c1ccc(/C=C2\SC(=O)NC2=O)o1` showed an inhibition in data set [6] of 24%.

With `O=C1NC(=O)/C(=C/c2ccc(-c3ccccc3F)o2)S1`, in data set [1], inhibition was half-maximal at 1.2 µM (IC50).

The molecule `O=C1NC(=O)/C(=C/c2ccc(-c3cccc(C(=O)O)c3)o2)S1` returned a 50% inhibitory concentration (IC50) in data set [1] of 4.3 µM.

The molecule `O=C1NC(=O)/C(=C/c2ccc(-c3cccc([N+](=O)[O-])c3)o2)S1` gave an inhibition in data set [6] of 24%.

Consider `O=C1NC(=O)/C(=C/c2ccc(-c3ccccc3C(=O)O)o2)S1`, for which the inhibition in data set [6] was found to be 4%.

As for `O=C1NC(=O)/C(=C/c2ccc(-c3cc(F)ccc3O)o2)S1`, the results for the IC50 (in the data set with RAW264.7; in data set [1]; in data set [2]) were 1.71 µM, 0.037 µM and 0.455 µM, respectively. In addition, the pKa in [4] amounted to 9.1.

For the molecule `COC(=O)c1cccc(-c2ccc(/C=C3\SC(=O)NC3=O)o2)c1`, in data set [1], inhibition was half-maximal at 13.5 µM (IC50).

On to `O=C1NC(=O)/C(=C/c2ccc(-c3ccc(O)cc3O)o2)S1`, for which the figures for the IC50 (in the data set with RAW264.7; in data set [1]; in data set [2]) were 3.49 µM, 0.02 µM and 0.19 µM, respectively. In data set [4], this molecule had a pKa of 8.7.

In turn, `COc1cccc(-c2ccc(/C=C3\SC(=O)NC3=O)o2)c1` came in with an IC50 in [1] of 2.6 µM.

For `O=C1NC(=O)/C(=C/c2ccc(-c3cc(O)ccc3O)o2)S1`, the IC50 in data set [1] came to 0.02 µM; in data set [2], 0.1 µM.

Consider `COC(=O)c1ccccc1-c1ccc(/C=C2\SC(=O)NC2=O)o1`, for which, in [6], the inhibition was 2%.

With `O=C1NC(=S)S/C1=C\c1ccc(-c2cccc(C(=O)O)c2)o1`, the concentration for half-maximal inhibition (IC50) was 0.92 µM in data set [1] and > 20 µM in data set [2].

With `O=C1NC(=O)/C(=C/c2ccc(-c3cccc([N+](=O)[O-])c3O)o2)S1`, the results for the half-inhibitory concentration (IC50) in data set [1] and in data set [2] were 0.08 µM and 1.25 µM, respectively.

As for `O=C1NC(=S)S/C1=C\c1ccc(-c2ccc([N+](=O)[O-])cc2Br)o1`, the IC50 in [1] stood at 3.6 µM.

For the molecule `COC(=O)c1ccc(-c2ccc(/C=C3\SC(=O)NC3=O)o2)c(O)c1`, the IC50 in the data set with RAW264.7 amounted to 0.72 µM; in data set [1], 0.029 µM; in data set [2] it was 0.21 µM. In addition, the pKa in [4] is 8.7.

In turn, `O=C1NC(=O)/C(=C/c2ccc(-c3ccc([N+](=O)[O-])o3)o2)S1` showed an IC50 in [1] of 20 µM.

The molecule `O=C(O)Cc1cccc(-c2ccc(/C=C3\SC(=O)NC3=O)o2)c1` registered an inhibition in [6] of 15%.

In turn, `O=C1NC(=O)/C(=C/c2ccc(-c3cccc4cccnc34)o2)S1` came in with an inhibition in [6] of 17%.

For the molecule `O=C1NC(=O)/C(=C/c2ccc(-c3ccccc3O)s2)S1`, the inhibition in data set [6] turned out to be 27%.

For `O=C1NC(=O)/C(=C/c2ccc(-c3ccccc3Cl)o2)S1`, half-maximal inhibition in [1] (IC50) required 20 µM.

Turning to `Cc1ccc(O)c(-c2ccc(/C=C3\SC(=O)NC3=O)o2)c1`, the half-maximal inhibitory concentration (IC50) in the data set with RAW264.7 turned out to be 1.06 µM; in [1], 0.039 µM; in data set [2], 0.5 µM. In [4], this molecule registered a pKa of 9.7.

`COc1ccccc1-c1ccc(/C=C2\SC(=O)NC2=O)o1` yielded an inhibition in [6] of 44%.

Take `N#Cc1ccc(O)c(-c2ccc(/C=C3\SC(=O)NC3=O)o2)c1`: the 50% inhibitory concentration (IC50) in data set [1] came to 0.04 µM; in data set [2] it was 0.22 µM. In data set [4], this molecule yielded a pKa of 7.3.

With `O=C1NC(=O)/C(=C/c2ccc(-c3ccc(O)cc3)o2)S1`, the half-maximal inhibitory concentration (IC50) in data set [1] stood at 0.38 µM; in data set [2] it was 3.6 µM.

With `O=C1NC(=O)/C(=C/c2ccc(-c3cc(F)cc(F)c3O)s2)S1`, the IC50 turned out to be 1.39 µM in the data set on RAW264.7, 0.029 µM in [1] and 0.34 µM in [2].

Take `O=C1NC(=O)/C(=C/c2ccc(-c3cccnc3)o2)S1`: the results for the half-maximal inhibitory concentration (IC50) in [1] and in [2] were 0.95 µM and 0.63 µM, respectively.

Turning to `O=C1NC(=O)/C(=C/c2ccc(-c3ccc(O)cc3F)o2)S1`, the IC50 in data set [1] turned out to be 0.26 µM; in data set [2], 1 µM.

`Nc1ccc([N+](=O)[O-])cc1-c1ccc(/C=C2\SC(=O)NC2=O)o1` gave an inhibition in data set [6] of 18%.

On to `O=c1cc(N2CCOCC2)oc2c(-c3ccccc3)cccc12` [LY-294002], for which the 50% inhibitory concentration (IC50) came out at 10 µM in the data set with RAW264.7; 1.65 µM in the data set with THP-1 [7]; 1.01 µM in the data set on THP-1 [8]; 1.33 µM in [5]; 37 µM in the data set with THP-1 [9]. In the data set on Mast cell, the outcome was Active.

These data come from ChEMBL document CHEMBL1138050, “Furan-2-ylmethylene thiazolidinediones as novel, potent, and selective inhibitors of phosphoinositide 3-kinase gamma” (J Med Chem, 2006).
